# From ChEMBL document CHEMBL3611968, “Reengineered tricyclic anti-cancer agents” (Bioorg Med Chem, 2015)
# The source made the active and inactive calls. No cut-off for these calls is given here.
# How the values were obtained:
# [1] = Oral bioavailability in mouse at 100 mg/kg; type: ADME, organism-based; conditions: in vivo
# [2] = AUClast in mouse at 25 mg/kg, ip; type: ADME, organism-based; conditions: in vivo
# [3] = tested on: NCI-H1650; experiment: Inhibition of ERK phosphorylation in human NCI-H1650 cells at 20 to 40 uM after 12 hrs by Western blot analysis; type: cell-based
# [4] = tested on: NCI-H1650; experiment: Cell cycle arrest in human NCI-H1650 cells assessed as accumulation at sub-G1 phase at 1 to 40 uM by propidium iodide staining-based flow cytometric analysis; type: functional
# [5] = Tmax in mouse at 100 mg/kg, ip administered through DMA/solutol/water; type: ADME, organism-based; conditions: in vivo
# [6] = Bioavailability in mouse at 25 mg/kg, ip; type: ADME, organism-based; conditions: in vivo
# [7] = target: Sodium channel protein type 5 subunit alpha (Homo sapiens, UniProt Q14524); experiment: Inhibition of Nav1.5 channel (unknown origin) expressed in HEK293 cells at […] by patch clamp assay; type: cell-based
# Sequence of Sodium channel protein type 5 subunit alpha (Q14524 whole entry): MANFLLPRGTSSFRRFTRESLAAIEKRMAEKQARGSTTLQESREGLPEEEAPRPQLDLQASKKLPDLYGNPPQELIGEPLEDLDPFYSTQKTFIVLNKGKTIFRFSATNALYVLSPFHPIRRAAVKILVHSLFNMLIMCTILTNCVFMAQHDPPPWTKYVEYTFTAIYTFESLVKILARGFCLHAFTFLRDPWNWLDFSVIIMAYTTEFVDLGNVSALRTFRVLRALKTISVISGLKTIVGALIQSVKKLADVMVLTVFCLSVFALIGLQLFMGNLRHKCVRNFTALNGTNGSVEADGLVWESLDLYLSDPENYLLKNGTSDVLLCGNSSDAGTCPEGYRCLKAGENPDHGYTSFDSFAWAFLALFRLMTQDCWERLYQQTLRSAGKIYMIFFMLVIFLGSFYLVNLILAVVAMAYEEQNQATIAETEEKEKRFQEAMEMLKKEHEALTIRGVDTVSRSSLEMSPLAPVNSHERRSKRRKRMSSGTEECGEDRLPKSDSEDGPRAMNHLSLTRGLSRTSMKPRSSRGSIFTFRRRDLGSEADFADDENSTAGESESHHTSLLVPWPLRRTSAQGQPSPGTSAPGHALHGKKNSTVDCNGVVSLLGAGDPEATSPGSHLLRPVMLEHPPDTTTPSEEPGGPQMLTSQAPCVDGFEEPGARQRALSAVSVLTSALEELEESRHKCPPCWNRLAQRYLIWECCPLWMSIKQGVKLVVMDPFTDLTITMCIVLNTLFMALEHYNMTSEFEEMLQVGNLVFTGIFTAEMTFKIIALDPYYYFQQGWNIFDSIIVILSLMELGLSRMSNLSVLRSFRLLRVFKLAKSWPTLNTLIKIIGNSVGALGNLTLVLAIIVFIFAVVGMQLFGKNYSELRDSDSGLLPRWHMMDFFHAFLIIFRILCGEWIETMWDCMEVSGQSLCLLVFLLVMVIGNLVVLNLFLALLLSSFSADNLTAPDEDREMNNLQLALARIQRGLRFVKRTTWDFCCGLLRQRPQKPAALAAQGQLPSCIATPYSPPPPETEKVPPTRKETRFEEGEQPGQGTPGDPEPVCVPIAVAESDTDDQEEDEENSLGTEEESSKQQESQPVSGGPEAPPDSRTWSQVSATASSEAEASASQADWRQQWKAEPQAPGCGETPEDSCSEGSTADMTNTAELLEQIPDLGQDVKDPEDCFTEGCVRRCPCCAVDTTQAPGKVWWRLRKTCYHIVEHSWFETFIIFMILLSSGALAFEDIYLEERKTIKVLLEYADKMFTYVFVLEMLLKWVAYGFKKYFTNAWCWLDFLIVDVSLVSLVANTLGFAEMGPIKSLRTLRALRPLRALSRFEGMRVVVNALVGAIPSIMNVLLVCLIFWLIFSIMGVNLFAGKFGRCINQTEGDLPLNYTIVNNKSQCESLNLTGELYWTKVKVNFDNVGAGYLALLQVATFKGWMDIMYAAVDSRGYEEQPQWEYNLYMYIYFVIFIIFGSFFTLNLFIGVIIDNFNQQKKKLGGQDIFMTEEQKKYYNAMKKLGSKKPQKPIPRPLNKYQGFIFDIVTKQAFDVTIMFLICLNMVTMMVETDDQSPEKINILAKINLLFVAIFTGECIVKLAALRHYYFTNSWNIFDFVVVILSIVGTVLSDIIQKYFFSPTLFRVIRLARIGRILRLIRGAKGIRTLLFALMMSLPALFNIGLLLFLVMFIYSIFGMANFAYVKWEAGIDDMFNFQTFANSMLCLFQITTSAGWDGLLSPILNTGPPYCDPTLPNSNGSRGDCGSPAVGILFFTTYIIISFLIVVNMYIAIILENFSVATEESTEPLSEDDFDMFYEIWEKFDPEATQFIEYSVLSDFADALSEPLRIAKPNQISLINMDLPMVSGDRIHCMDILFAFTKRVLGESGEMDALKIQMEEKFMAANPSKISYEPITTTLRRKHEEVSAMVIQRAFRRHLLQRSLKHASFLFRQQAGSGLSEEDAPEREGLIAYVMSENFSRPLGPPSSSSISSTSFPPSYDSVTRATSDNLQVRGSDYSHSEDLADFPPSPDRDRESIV
# [8] = AUClast in mouse at 25 mg/kg, po; type: ADME, organism-based; conditions: in vivo
# [9] = Bioavailability in mouse at 100 mg/kg, ip administered through DMSO; type: ADME, organism-based; conditions: in vivo
# [10] = Oral bioavailability in mouse at 25 mg/kg; type: ADME, organism-based; conditions: in vivo
# [11] = Clearance in mouse at 1 mg/kg, iv; type: ADME, organism-based; conditions: in vivo
# [12] = target: Sodium-dependent serotonin transporter (Homo sapiens) (UniProt P31645); experiment: Displacement of [3H]-imipramine from serotonin transporter (unknown origin) at 0.1 to 10 mM relative to control
# Sequence of Sodium-dependent serotonin transporter (Homo sapiens) (P31645 whole entry, looked up): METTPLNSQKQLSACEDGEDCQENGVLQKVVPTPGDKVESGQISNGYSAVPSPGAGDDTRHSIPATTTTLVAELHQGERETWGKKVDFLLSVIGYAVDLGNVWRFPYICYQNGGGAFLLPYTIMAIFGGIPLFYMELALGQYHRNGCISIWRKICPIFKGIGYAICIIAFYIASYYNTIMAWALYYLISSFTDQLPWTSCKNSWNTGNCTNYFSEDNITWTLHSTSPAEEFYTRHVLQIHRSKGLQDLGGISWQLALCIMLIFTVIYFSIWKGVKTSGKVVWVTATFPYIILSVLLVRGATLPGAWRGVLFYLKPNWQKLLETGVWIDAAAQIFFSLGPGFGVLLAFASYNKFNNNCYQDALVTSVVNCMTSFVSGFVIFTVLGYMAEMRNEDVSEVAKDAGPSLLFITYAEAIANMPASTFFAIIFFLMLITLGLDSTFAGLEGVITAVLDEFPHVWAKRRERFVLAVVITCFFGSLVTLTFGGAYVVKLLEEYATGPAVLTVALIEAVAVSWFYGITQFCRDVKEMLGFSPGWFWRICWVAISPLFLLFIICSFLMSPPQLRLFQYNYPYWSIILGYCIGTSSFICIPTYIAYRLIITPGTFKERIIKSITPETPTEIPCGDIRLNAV
# How it was run: (§1)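 Competitive antagonist radioligand binding at monoamine transporters. Serotonin transporter is labelled with [³H]imipramine and norepinephrine transporter with [³H]nisoxetine. The compound was tested at three concentrations, and binding is expressed as percent inhibition of specific radioligand binding. Each value is the mean of two independent determinations.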
# [13] = tested on: NCI-H1650; experiment: Antitumor activity against human NCI-H1650 cells xenografted in BALB/c nu/nu mouse assessed as change in tumor volume at 100 mg/kg, ip administered every other day for 3 weeks (reference value: 3.46 +/- 0.95); type: functional
# How it was run: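 H1650 tumours were grown in mice. The 100 mg/kg treated group (n = 9) was compared with vehicle controls (n = 7) on mean fold change in tumour volume, using Student's t test.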
# [14] = AUClast in mouse at 100 mg/kg, ip administered through DMA/solutol/water; type: ADME, organism-based; conditions: in vivo
# [15] = tested on: NCI-H1650; experiment: Induction of apoptosis in human NCI-H1650 cells by Annexin V staining in presence of pan caspase inhibition Z-VAD; type: functional, cell-based
# [16] = Cmax in mouse at 25 mg/kg, ip; type: ADME, organism-based; set-up: dose 25 mg/kg, route intraperitoneal; conditions: in vivo
# [17] = species on record: Homo sapiens; experiment: Displacement of [125-I]-apamin from SKCa channel (unknown origin) at 0.1 to 10 mM
# [18] = Tmax in mouse at 100 mg/kg, ip administered through DMSO; type: ADME, organism-based; conditions: in vivo
# [19] = target: Sodium-dependent dopamine transporter (Homo sapiens) (UniProt Q01959); experiment: Displacement of [3H]-BTCP from dopamine transporter (unknown origin) at 1 to 10 mM
# Sequence of Sodium-dependent dopamine transporter (Homo sapiens) (Q01959 whole entry): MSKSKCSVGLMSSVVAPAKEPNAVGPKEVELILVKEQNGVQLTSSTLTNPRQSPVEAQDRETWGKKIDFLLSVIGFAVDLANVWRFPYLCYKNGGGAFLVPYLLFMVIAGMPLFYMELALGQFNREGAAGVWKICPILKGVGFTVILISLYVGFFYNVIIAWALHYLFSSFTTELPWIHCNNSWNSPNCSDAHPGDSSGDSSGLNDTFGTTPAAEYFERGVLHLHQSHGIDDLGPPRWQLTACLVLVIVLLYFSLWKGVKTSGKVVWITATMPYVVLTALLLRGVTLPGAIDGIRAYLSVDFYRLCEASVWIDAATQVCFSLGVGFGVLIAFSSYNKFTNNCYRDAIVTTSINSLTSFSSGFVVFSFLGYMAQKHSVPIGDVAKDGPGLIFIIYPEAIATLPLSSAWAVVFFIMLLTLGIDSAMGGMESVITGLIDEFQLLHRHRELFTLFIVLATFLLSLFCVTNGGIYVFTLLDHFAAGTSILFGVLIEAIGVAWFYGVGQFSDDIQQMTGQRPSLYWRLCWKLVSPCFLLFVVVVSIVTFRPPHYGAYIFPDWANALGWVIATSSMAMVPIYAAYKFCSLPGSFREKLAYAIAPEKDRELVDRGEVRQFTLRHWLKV
# How it was run: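 Dopamine transporter antagonist radioligand binding used [3H]BTCP, tested at 0.1, 1.0 and 10 mM, as percent inhibition. Each value is the average of two independent determinations.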
# [20] = Bioavailability in mouse at 100 mg/kg, ip administered through DMA/solutol/water; type: ADME, organism-based; conditions: in vivo
# [21] = species on record: Homo sapiens; experiment: Displacement of [3H]-D888 from L-type Ca2+ channel verapamil site (unknown origin) at […]
# [22] = AUCinfinity in mouse at 100 mg/kg, ip administered through DMA/solutol/water; type: ADME, organism-based; set-up: dose 100 mg/kg, route intraperitoneal, time infinity; conditions: in vivo
# [23] = Tmax in mouse at 25 mg/kg, po; type: ADME, organism-based; conditions: in vivo
# [24] = species on record: Homo sapiens; experiment: Displacement of [3H]-glibencamide from K (ATP) channel (unknown origin) at […]
# [25] = tested on: NCI-H1650; experiment: Cytotoxicity against human NCI-H1650 cells assessed as growth inhibition after 48 hrs by MTT assay; type: functional; conditions: NCI-H1650, 48 h
# How it was run: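 H1650 cells were exposed to drug for 48 h at five concentrations bracketing 1–40 μM in 10 μM steps, with MTT read-out. GI50 is given only where the data form a sigmoidal dose response.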
# [26] = target: Voltage-gated inwardly rectifying potassium channel KCNH2 (Homo sapiens, UniProt Q12809); experiment: Displacement of [3H]-astemizole from human ERG at […]
# [27] = target: T1, Muscarinic acetylcholine receptor M2 (Homo sapiens) (UniProt P08172); experiment: Displacement of [3H]-AF-DX384 from muscarinic acetylcholine M2 receptor (unknown origin) at […]
# T1 sequence (whole entry): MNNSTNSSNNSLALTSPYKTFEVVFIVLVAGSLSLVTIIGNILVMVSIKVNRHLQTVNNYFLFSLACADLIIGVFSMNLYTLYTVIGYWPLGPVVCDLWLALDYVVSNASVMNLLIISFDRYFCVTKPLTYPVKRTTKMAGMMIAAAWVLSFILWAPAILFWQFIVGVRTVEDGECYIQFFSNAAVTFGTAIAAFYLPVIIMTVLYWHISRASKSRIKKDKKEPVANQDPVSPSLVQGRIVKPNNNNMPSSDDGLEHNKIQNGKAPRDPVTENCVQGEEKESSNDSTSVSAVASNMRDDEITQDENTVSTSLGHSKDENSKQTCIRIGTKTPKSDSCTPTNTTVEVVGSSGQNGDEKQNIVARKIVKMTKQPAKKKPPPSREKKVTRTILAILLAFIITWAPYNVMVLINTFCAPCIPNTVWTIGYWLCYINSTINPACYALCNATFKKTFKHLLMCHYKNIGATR
# [28] = Half life in mouse at 1 mg/kg, iv; type: ADME, organism-based; conditions: in vivo
# [29] = AUCinfinity in mouse at 1 mg/kg, iv; type: ADME, organism-based; set-up: dose 1 mg/kg, time infinity, route intravenous; conditions: in vivo
# [30] = target: Sodium-dependent noradrenaline transporter (Homo sapiens) (UniProt P23975); experiment: Displacement of [3H]-nisoxetine from norepinephrine transporter (unknown origin) at 1 to 10 mM; how it was run: as §1
# Sequence of Sodium-dependent noradrenaline transporter (Homo sapiens) (P23975 whole entry): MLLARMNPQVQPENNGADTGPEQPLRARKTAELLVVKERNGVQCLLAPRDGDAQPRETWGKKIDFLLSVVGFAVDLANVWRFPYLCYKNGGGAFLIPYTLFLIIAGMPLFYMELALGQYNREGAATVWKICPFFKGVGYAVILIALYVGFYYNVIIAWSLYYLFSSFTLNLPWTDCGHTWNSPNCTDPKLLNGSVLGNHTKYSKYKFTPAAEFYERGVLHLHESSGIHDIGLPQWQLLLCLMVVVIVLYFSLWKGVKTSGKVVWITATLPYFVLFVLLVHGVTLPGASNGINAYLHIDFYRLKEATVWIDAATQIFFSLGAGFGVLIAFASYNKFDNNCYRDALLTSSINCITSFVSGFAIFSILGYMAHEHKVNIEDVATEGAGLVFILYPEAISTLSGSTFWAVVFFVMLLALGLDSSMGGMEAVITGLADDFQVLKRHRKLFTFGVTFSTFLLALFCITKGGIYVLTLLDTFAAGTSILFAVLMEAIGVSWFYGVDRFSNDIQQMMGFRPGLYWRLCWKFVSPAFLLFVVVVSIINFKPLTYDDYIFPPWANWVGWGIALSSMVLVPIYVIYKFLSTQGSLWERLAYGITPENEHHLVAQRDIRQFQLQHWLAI
# [31] = target: Histamine H1 receptor (Homo sapiens) (UniProt P35367); experiment: Displacement of [3H]-pyrilamine from histamine H1 receptor (unknown origin) at […]
# Sequence of Histamine H1 receptor (Homo sapiens) (P35367 whole entry): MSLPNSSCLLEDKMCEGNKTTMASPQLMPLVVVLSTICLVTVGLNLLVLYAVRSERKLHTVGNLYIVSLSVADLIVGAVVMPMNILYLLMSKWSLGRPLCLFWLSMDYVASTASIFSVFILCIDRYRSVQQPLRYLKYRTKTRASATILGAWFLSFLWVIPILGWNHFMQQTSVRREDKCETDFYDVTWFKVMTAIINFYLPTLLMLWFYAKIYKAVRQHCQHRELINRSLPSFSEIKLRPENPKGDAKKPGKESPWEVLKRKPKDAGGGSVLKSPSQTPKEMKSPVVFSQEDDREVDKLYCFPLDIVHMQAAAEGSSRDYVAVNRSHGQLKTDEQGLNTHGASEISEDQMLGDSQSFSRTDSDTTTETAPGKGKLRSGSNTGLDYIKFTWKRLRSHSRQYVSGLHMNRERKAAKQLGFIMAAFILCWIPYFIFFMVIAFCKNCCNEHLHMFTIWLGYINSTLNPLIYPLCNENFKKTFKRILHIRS
# [32] = tested on: NCI-H1650; experiment: Induction of apoptosis in human NCI-H1650 cells by Annexin V staining; type: functional, cell-based
# [33] = AUClast in mouse at 100 mg/kg, ip administered through DMSO; type: ADME, organism-based; conditions: in vivo
# [34] = Tmax in mouse at 100 mg/kg, po; type: ADME, organism-based; conditions: in vivo
# [35] = AUClast in mouse at 100 mg/kg, po; type: ADME, organism-based; conditions: in vivo
# [36] = species on record: Homo sapiens; experiment: Displacement of [3H]-nitrendipine from L-type Ca2+ channel dihydropyridine site (unknown origin) at […]
# [37] = target: RAC-alpha serine/threonine-protein kinase (Homo sapiens) (UniProt P31749); experiment: Inhibition of AKT phosphorylation in human NCI-H1650 cells at 20 to 40 uM after 12 hrs by Western blot analysis; type: cell-based
# [38] = AUCinfinity in mouse at 100 mg/kg, po; type: ADME, organism-based; set-up: dose 100 mg/kg, route oral, time infinity; conditions: in vivo
# [39] = AUClast in mouse at 1 mg/kg, iv; type: ADME, organism-based; conditions: in vivo
# [40] = AUCinfinity in mouse at 25 mg/kg, po; type: ADME, organism-based; set-up: dose 25 mg/kg, route oral, time infinity; conditions: in vivo
# [41] = tested on: Voltage-gated potassium channel; experiment: Displacement of [125-I]-dendrotoxin from Kv channel (unknown origin) at 0.1 to 10 mM; type: protein assay; conditions: human
# [42] = Cmax in mouse at 100 mg/kg, ip administered through DMA/solutol/water; type: ADME, organism-based; set-up: dose 100 mg/kg, route intraperitoneal; conditions: in vivo
# [43] = species on record: Homo sapiens; experiment: Displacement of [3H]-diltiazem from L-type Ca2+ channel diltiazem site (unknown origin) at […]
# [44] = AUCinfinity in mouse at 25 mg/kg, ip; type: ADME, organism-based; set-up: dose 25 mg/kg, time infinity, route intraperitoneal; conditions: in vivo
# [45] = Tmax in mouse at 25 mg/kg, ip; type: ADME, organism-based; conditions: in vivo
# [46] = Cmax in mouse at 100 mg/kg, po; type: ADME, organism-based; set-up: dose 100 mg/kg, route oral; conditions: in vivo
# [47] = Cmax in mouse at 100 mg/kg, ip administered through DMSO; type: ADME, organism-based; set-up: dose 100 mg/kg, route intraperitoneal; conditions: in vivo
# [48] = Volume of distribution at steady state in mouse at 1 mg/kg, iv; type: ADME, organism-based; conditions: in vivo, read-out: Vdss
# [49] = Cmax in mouse at 25 mg/kg, po; type: ADME, organism-based; set-up: dose 25 mg/kg, route oral; conditions: in vivo
# [50] = target: Histamine H2 receptor (Homo sapiens) (UniProt P25021); experiment: Displacement of [125I]-APT from histamine H2 receptor (unknown origin) at […]
# Sequence of Histamine H2 receptor (Homo sapiens) (P25021 whole entry): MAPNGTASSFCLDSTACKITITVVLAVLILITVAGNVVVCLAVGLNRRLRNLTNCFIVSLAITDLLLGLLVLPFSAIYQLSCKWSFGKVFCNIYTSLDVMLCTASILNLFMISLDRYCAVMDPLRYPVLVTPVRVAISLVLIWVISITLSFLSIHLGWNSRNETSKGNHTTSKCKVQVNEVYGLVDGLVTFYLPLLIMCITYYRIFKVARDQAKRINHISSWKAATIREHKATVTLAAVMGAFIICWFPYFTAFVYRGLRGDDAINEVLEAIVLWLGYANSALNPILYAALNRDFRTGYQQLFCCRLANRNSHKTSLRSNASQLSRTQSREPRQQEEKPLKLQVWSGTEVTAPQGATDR
# [51] = AUCinfinity in mouse at 100 mg/kg, ip administered through DMSO; type: ADME, organism-based; set-up: dose 100 mg/kg, time infinity, route intraperitoneal; conditions: in vivo
# [52] = target: Sodium-dependent dopamine transporter (Homo sapiens) (UniProt Q01959); conditions: 10 mM
# [53] = target: Sodium-dependent noradrenaline transporter (Homo sapiens) (UniProt P23975); experiment: Displacement of [3H]-nisoxetine from norepinephrine transporter (unknown origin) at 1 mM relative to control; how it was run: as §1
# [54] = target: Sodium-dependent noradrenaline transporter (Homo sapiens) (UniProt P23975); experiment: Displacement of [3H]-nisoxetine from norepinephrine transporter (unknown origin) at 10 mM relative to control; how it was run: as §1
# [55] = target: Sodium-dependent dopamine transporter (Homo sapiens) (UniProt Q01959); conditions: 1 mM
# [56] = target: Sodium-dependent noradrenaline transporter (Homo sapiens) (UniProt P23975); experiment: Displacement of [3H]-nisoxetine from norepinephrine transporter (unknown origin) at 0.1 mM relative to control; how it was run: as §1
structure (smiles),measurement,setting,value
O=S(=O)(NCCCN1c2ccccc2CCc2ccc(Cl)cc21)c1ccc(OC(F)(F)F)cc1,bioavailability,[1],18%
same,AUC(0-t),[2],3570 ng·h/mL
same,inhibition,[3],Active
same,Activity,[4],Active
same,Tmax,[5],2 h
same,bioavailability,[6],38%
same,inhibition (INH),[7],Not Active
same,AUC(0-t),[8],1380 ng·h/mL
same,bioavailability,[9],100%
same,bioavailability,[10],15%
same,clearance,[11],42 mL/min/kg
same,inhibition,[12],< 5%
same,fold change (FC),[13],1.49
same,AUC(0-t),[14],12800 ng·h/mL
same,Activity,[15],inactive
same,Cmax,[16],754 ng/mL
same,inhibition,[17],inactive
same,Tmax,[18],4 h
same,inhibition,[19],Active
same,bioavailability,[20],34%
same,inhibition,[21],inactive
same,AUC(0-inf),[22],14100 ng·h/mL
same,Tmax,[23],1 h
same,inhibition,[24],inactive
same,GI50,[25],12.6 µM
same,inhibition (INH),[26],Not Active
same,inhibition,[27],inactive
same,half-life,[28],0.61 h
same,AUC(0-inf),[29],399 ng·h/mL
same,inhibition,[30],Active
same,inhibition,[31],inactive
same,Activity,[32],Active
same,AUC(0-t),[33],38800 ng·h/mL
same,Tmax,[34],2 h
same,AUC(0-t),[35],6790 ng·h/mL
same,inhibition,[36],inactive
same,inhibition,[37],Active
same,AUC(0-inf),[38],7210 ng·h/mL
same,AUC(0-t),[39],375 ng·h/mL
same,AUC(0-inf),[40],1430 ng·h/mL
same,inhibition (INH),[41],Not Active
same,Cmax,[42],2350 ng/mL
same,inhibition,[43],inactive
same,AUC(0-inf),[44],3680 ng·h/mL
same,Tmax,[45],1 h
same,Cmax,[46],1940 ng/mL
same,Cmax,[47],3100 ng/mL
same,Vd,[48],1.31 L/kg
same,Cmax,[49],476 ng/mL
same,inhibition,[50],inactive
same,AUC(0-inf),[51],40700 ng·h/mL
CN(C)CCCN1c2ccccc2CCc2ccc(Cl)cc21 [CLOMIPRAMINE],Activity,[4],Active
same,inhibition (INH),[7],Active
same,inhibition,[52],60%
same,GI50,[25],> 40 µM
same,inhibition,[53],90%
same,inhibition,[54],100%
same,inhibition,[55],14%
same,inhibition,[56],5%
